Columns and labels:
[1] = Concentration required to reduce cell survival to 10% of controls using V-79 cells in the clonogenic assay, in aerobic conditions; format: functional; conditions: Cricetulus griseus, V79
Method in brief: (§1)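 V-79 cells (500 000 per bottle) grown 20 h in MEM with 10% FBS. Hypoxic set gassed 2 h at 37 °C with humidified 95% N2/5% CO2. Drug in ethanol/water or DMF injected through septa. Exposure 3 h under air or hypoxia. Cells trypsinised, counted by trypan blue, 500 plated in triplicate for 6–8 days. Colonies stained with crystal violet, survival relative to solvent control.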

[2] = Hypoxic selectivity expressed as the ratio of IC50 values in air and nitrogen; format: functional
[3] = Concentration required to reduce cell survival to 10% of controls using V-79 cells in the clonogenic assay, in anaerobic conditions (hypoxic conditions); format: functional; conditions: Cricetulus griseus, V79; method in brief: as §1
Rattus norvegicus [4] = organism: Rattus norvegicus; assay: Bioreduction experiment was conducted by incubation of the sulfoxides with rat liver S-9 fractions in anaerobic conditions (N2, without cofactors); format: functional; parameters: concentration or dose not given beside the values
Method in brief: (§2)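 Rat liver S-9 fraction incubated with sulfoxide at 37 °C for 30 min with shaking. Aerobic vials were left open to air. Anaerobic vials were purged with N2 for 10 min before the compound was injected. Cofactor was NADPH, benzaldehyde, 2-hydroxypyrimidine or acetaldehyde, or none. Controls were boiled S-9 and S-9 without cofactors. For menadione, S-9 was preincubated aerobically with 1 equiv for 30 min, then benzaldehyde was added. Sulfide or sulfone was measured by HPLC or TLC densitometry.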

Rattus norvegicus [5] = organism: Rattus norvegicus; assay: Reduction potential (SCE) determined by differential pulse polarography of the sulfoxides […]; format: functional
Rattus norvegicus [6] = organism: Rattus norvegicus; assay: Bioreduction experiment was conducted by incubation of the sulfoxides with rat liver S-9 fractions in anaerobic conditions N2); format: functional; method in brief: as §2
Rattus norvegicus [7] = organism: Rattus norvegicus; assay: Bioreduction experiment was conducted by incubation of the sulfoxides with rat liver S-9 fractions in anaerobic conditions (N2, benzaldehyde); format: functional; parameters: concentration or dose not given beside the values; method in brief: as §2
[8] = Relative cytotoxicity is expressed as the ratio of the IC50 values of the corresponding sulfide to sulfoxide or to sulfone; format: functional, Cricetulus griseus
Method in brief: (§3)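 V-79 cells (about 7 × 10³ per 100 μL) preincubated 24 h, then exposed to drug for 3 h under oxic conditions. Washed 5× with HBSS and grown 48 h more. Fixed with TCA and stained with SRB. Bound dye dissolved in 10 mM Tris, spotted on TLC and read by video densitometry. IC50 is the mean of triplicates in one experiment. Ratio is IC50 of sulfide over sulfoxide or sulfone.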

[9] = Concentration of drug required to reduce V-79 cell survival to 50% of controls in a SRB assay; format: functional, cell-based; conditions: Cricetulus griseus, V79; method in brief: as §3
Rattus norvegicus [10] = organism: Rattus norvegicus; assay: Bioreduction experiment was conducted by incubation of the sulfoxides with rat liver S-9 fractions in aerobic conditions(air, without cofactors); format: functional; method in brief: as §2
Rattus norvegicus [11] = organism: Rattus norvegicus; assay: Bioreduction experiment was conducted by incubation of the sulfoxides with rat liver S-9 fractions in aerobic conditions(N2, menadione); format: functional; method in brief: as §2
[12] = Hypoxia-selective cytotoxicity required to reduce cell survival to 10% of controls using V-79 cells in the clonogenic assay, with N2; format: functional; conditions: Cricetulus griseus, V79; method in brief: as §1
Rattus norvegicus [13] = organism: Rattus norvegicus; assay: Bioreduction experiment was conducted by incubation of the sulfoxides with rat liver S-9 fractions in aerobic conditions(air, benzaldehyde); format: functional; method in brief: as §2
Rattus norvegicus [14] = organism: Rattus norvegicus; assay: Bioreduction experiment was conducted by incubation of the sulfoxides with rat liver S-9 fractions in aerobic conditions(N2, acetaldehyde); format: functional; method in brief: as §2
Rattus norvegicus [15] = organism: Rattus norvegicus; assay: Bioreduction experiment was conducted by incubation of the sulfoxides with rat liver S-9 fractions in anaerobic conditions (N2); format: functional; method in brief: as §2
Rattus norvegicus [16] = organism: Rattus norvegicus; assay: Bioreduction experiment was conducted by incubation of the sulfoxides with rat liver S-9 fractions in aerobic conditions(N2, 2-hydroxypyrimidine); format: functional; method in brief: as §2
Rattus norvegicus [17] = organism: Rattus norvegicus; assay: Bioreduction experiment was conducted by incubation of the sulfoxides with rat liver S-9 fractions in aerobic conditions(air, NADPH); format: functional; method in brief: as §2
Rattus norvegicus [18] = organism: Rattus norvegicus; assay: Bioreduction experiment was conducted by incubation of the sulfoxides with rat liver S-9 fractions in aerobic conditions(N2, NADPH); format: functional; method in brief: as §2
Rattus norvegicus [19] = organism: Rattus norvegicus; assay: Bioreduction experiment was conducted by incubation of the sulfoxides with rat liver S-9 fractions in aerobic conditions(air, control); format: functional; method in brief: as §2
Rattus norvegicus [20] = organism: Rattus norvegicus; assay: Bioreduction experiment was conducted by incubation of the sulfoxides with rat liver S-9 fractions in anaerobic conditions(N2, without cofactors); format: functional; method in brief: as §2
[21] = Hypoxia-selective cytotoxicity required to reduce cell survival to 10% of controls using V-79 cells in the clonogenic assay, with air; format: functional; conditions: Cricetulus griseus, V79; method in brief: as §1
Rattus norvegicus [22] = organism: Rattus norvegicus; assay: Bioreduction experiment was conducted by incubation of the sulfoxides with rat liver S-9 fractions in anaerobic conditions(N2, benzaldehyde); format: functional; method in brief: as §2
Rattus norvegicus [23] = organism: Rattus norvegicus; assay: Bioreduction experiment was conducted by incubation of the sulfoxides with rat liver S-9 fractions in anaerobic conditions (N2 2-hydroxypyrimidine); format: functional; method in brief: as §2
Rattus norvegicus [24] = organism: Rattus norvegicus; assay: Bioreduction experiment was conducted by incubation of the sulfoxides with rat liver S-9 fractions under anaerobic (N2) without cofactors; format: functional
Method in brief: (§4)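 Rat liver S-9 incubated with sulfoxide for 30 min at 37 °C, in open vials (air) or in vials purged with N2 for 10 min before dosing. Cofactor was NADPH, NADH, benzaldehyde, 2-hydroxypyrimidine or acetaldehyde. Controls were boiled S-9 or no cofactor. Menadione arm: 30 min aerobic preincubation with 1 equiv, then benzaldehyde. Stopped with CH2Cl2. Sulfide quantified by TLC densitometry as % of sulfoxide. Three experiments, same S-9 batch.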

Rattus norvegicus [25] = organism: Rattus norvegicus; assay: Bioreduction experiment was conducted by incubation of the sulfoxides with rat liver S-9 fractions under anaerobic (N2) in the presence of NADH; format: functional; method in brief: as §4
Rattus norvegicus [26] = organism: Rattus norvegicus; assay: Bioreduction experiment was conducted by incubation of the sulfoxides with rat liver S-9 fractions under anaerobic (N2) in the presence of 2-hydroxypyrimidine; format: functional; method in brief: as §4
Rattus norvegicus [27] = organism: Rattus norvegicus; assay: Bioreduction experiment was conducted by incubation of the sulfoxides with rat liver S-9 fractions under aerobic(air) with conditions boiled S-9 fractions; format: functional; method in brief: as §4
Rattus norvegicus [28] = organism: Rattus norvegicus; assay: Bioreduction experiment was conducted by incubation of the sulfoxides with rat liver S-9 fractions under aerobic(air) without cofactors; format: functional; method in brief: as §4
Rattus norvegicus [29] = organism: Rattus norvegicus; assay: Bioreduction experiment was conducted by incubation of the sulfoxides with rat liver S-9 fractions under anaerobic (N2) in the presence of menadione; format: functional; method in brief: as §4
Rattus norvegicus [30] = organism: Rattus norvegicus; assay: Bioreduction experiment was conducted by incubation of the sulfoxides with rat liver S-9 fractions in aerobic conditions (N2, NADPH); format: functional; method in brief: as §2
Rattus norvegicus [31] = organism: Rattus norvegicus; assay: Bioreduction experiment was conducted by incubation of the sulfoxides with rat liver S-9 fractions under aerobic(air) in the presence of were NADH; format: functional; method in brief: as §4
Rattus norvegicus [32] = organism: Rattus norvegicus; assay: Bioreduction experiment was conducted by incubation of the sulfoxides with rat liver S-9 fractions in aerobic conditions (N2, 2-hydroxypyrimidine); format: functional; method in brief: as §2
Rattus norvegicus [33] = organism: Rattus norvegicus; assay: Bioreduction experiment was conducted by incubation of the sulfoxides with rat liver S-9 fractions in aerobic conditions (air, without cofactors); format: functional; method in brief: as §2
Rattus norvegicus [34] = organism: Rattus norvegicus; assay: Bioreduction experiment was conducted by incubation of the sulfoxides with rat liver S-9 fractions in aerobic conditions (N2, acetaldehyde); format: functional; method in brief: as §2
Rattus norvegicus [35] = organism: Rattus norvegicus; assay: Bioreduction experiment was conducted by incubation of the sulfoxides with rat liver S-9 fractions in aerobic conditions (air, NADPH); format: functional; method in brief: as §2
Rattus norvegicus [36] = organism: Rattus norvegicus; assay: Bioreduction experiment was conducted by incubation of the sulfoxides with rat liver S-9 fractions under anaerobic (N2) with conditions boiled S-9 fractions; format: functional; method in brief: as §4
Rattus norvegicus [37] = organism: Rattus norvegicus; assay: Bioreduction experiment was conducted by incubation of the sulfoxides with rat liver S-9 fractions under aerobic(air) in the presence of NADPH; format: functional; method in brief: as §4
Rattus norvegicus [38] = organism: Rattus norvegicus; assay: Bioreduction experiment was conducted by incubation of the sulfoxides with rat liver S-9 fractions in aerobic conditions (air, benzaldehyde); format: functional; method in brief: as §2
Rattus norvegicus [39] = organism: Rattus norvegicus; assay: Bioreduction experiment was conducted by incubation of the sulfoxides with rat liver S-9 fractions under anaerobic (N2) in the presence of acetaldehyde; format: functional; method in brief: as §4
Rattus norvegicus [40] = organism: Rattus norvegicus; assay: Bioreduction experiment was conducted by incubation of the sulfoxides with rat liver S-9 fractions in aerobic conditions (air, control); format: functional; method in brief: as §2
Rattus norvegicus [41] = organism: Rattus norvegicus; assay: Bioreduction experiment was conducted by incubation of the sulfoxides with rat liver S-9 fractions under aerobic(air) in the presence of benzaldehyde; format: functional; method in brief: as §4
Rattus norvegicus [42] = organism: Rattus norvegicus; assay: Bioreduction experiment was conducted by incubation of the sulfoxides with rat liver S-9 fractions under anaerobic (N2) in the presence of NADPH; format: functional; method in brief: as §4
Rattus norvegicus [43] = organism: Rattus norvegicus; assay: Bioreduction experiment was conducted by incubation of the sulfoxides with rat liver S-9 fractions in aerobic conditions (N2, menadione); format: functional; method in brief: as §2

[O-][S+](c1ccc(NCCCl)cc1)c1ccc(NCCCl)cc1
IC90 [1]: 1580 µM
Selectivity [2]: 0.7
IC90 [3]: 2210 µM

[O-][s+]1c2ccccc2c2ccccc21
Bioreduction (Rattus norvegicus [4]): 0%
E (Rattus norvegicus [5]): 1.82 -V
Bioreduction (Rattus norvegicus [6]): 0%
Bioreduction (Rattus norvegicus [7]): 4.4%

Cl.O=S(=O)(c1ccc(Nc2c3ccccc3nc3ccccc23)cc1)c1ccc(N(CCCl)CCCl)cc1
Cytotoxicity [8]: 0.09
IC50 [9]: 22.2 µM

Cl.[O-][S+](c1ccc(Nc2c3ccccc3nc3ccccc23)cc1)c1ccc(N(CCCl)CCCl)cc1 (configuration not stated)
Bioreduction (Rattus norvegicus [10]): 0%
Bioreduction (Rattus norvegicus [11]): 1.07%
IC90 [12]: 180 µM
Bioreduction (Rattus norvegicus [13]): 0%
Selectivity [2]: 27
Bioreduction (Rattus norvegicus [14]): 1.79%
Bioreduction (Rattus norvegicus [15]): 0%
Bioreduction (Rattus norvegicus [16]): 1.34%
Bioreduction (Rattus norvegicus [17]): 0%
Bioreduction (Rattus norvegicus [18]): 1.37%
E (Rattus norvegicus [5]): 2.63 -V
Bioreduction (Rattus norvegicus [19]): 0%
Bioreduction (Rattus norvegicus [20]): 1.29%
IC90 [21]: 4950 µM
Cytotoxicity [8]: 0.07
IC50 [9]: 26.2 µM
Bioreduction (Rattus norvegicus [22]): 2.28%

[O-][s+]1c2ccccc2c2cc(N(CCCl)CCCl)ccc21 (configuration not stated)
IC90 [1]: 210 µM
Selectivity [2]: 1.3
Bioreduction (Rattus norvegicus [15]): 0%
IC90 [3]: 161 µM
E (Rattus norvegicus [5]): 2.03 -V
Bioreduction (Rattus norvegicus [20]): 0.46%
Bioreduction (Rattus norvegicus [22]): 1.68%
Bioreduction (Rattus norvegicus [23]): 2.02%

O=[N+]([O-])c1ccc([S+]([O-])c2ccc(N(CCCl)CCCl)cc2)cc1 (configuration not stated)
IC90 [12]: 182 µM
Selectivity [2]: 20
IC90 [21]: 3680 µM
Cytotoxicity [8]: 0.1
IC50 [9]: 21.9 µM

Cl.ClCCN(CCCl)c1ccc(Sc2ccc(Nc3c4ccccc4nc4ccccc34)cc2)cc1
Cytotoxicity [8]: 1
IC50 [9]: 1.93 µM

Nc1ccc([S+]([O-])c2ccc(N(CCCl)CCCl)cc2)cc1 (configuration not stated)
Bioreduction (Rattus norvegicus [24]): 1.75%
Bioreduction (Rattus norvegicus [25]): 9%
Bioreduction (Rattus norvegicus [26]): 8.5%
IC90 [12]: 185 µM
Bioreduction (Rattus norvegicus [27]): 0%
Bioreduction (Rattus norvegicus [28]): 1.14%
Bioreduction (Rattus norvegicus [29]): 1.6%
Bioreduction (Rattus norvegicus [30]): 0.37%
Selectivity [2]: 15
Bioreduction (Rattus norvegicus [31]): 9.75%
Bioreduction (Rattus norvegicus [32]): 4.5%
Bioreduction (Rattus norvegicus [33]): 0%
Bioreduction (Rattus norvegicus [4]): 0%
Bioreduction (Rattus norvegicus [34]): 4.42%
Bioreduction (Rattus norvegicus [35]): 0 nmol/mg
Bioreduction (Rattus norvegicus [36]): 0%
E (Rattus norvegicus [5]): 2.55 -V
Bioreduction (Rattus norvegicus [37]): 16%
Bioreduction (Rattus norvegicus [38]): 0%
Bioreduction (Rattus norvegicus [39]): 12.92%
Bioreduction (Rattus norvegicus [40]): 0%
IC90 [21]: 2800 µM
Cytotoxicity [8]: 0.08
IC50 [9]: 30 µM
Bioreduction (Rattus norvegicus [41]): 1.05%
Bioreduction (Rattus norvegicus [42]): 42.1%
Bioreduction (Rattus norvegicus [6]): 0%
Bioreduction (Rattus norvegicus [7]): 5%
Bioreduction (Rattus norvegicus [43]): 0%

[O-][S+](c1ccccc1)c1ccccc1 [(PHENYLSULFINYL)BENZENE]
Bioreduction (Rattus norvegicus [30]): 0%
Bioreduction (Rattus norvegicus [32]): 17.4%
Bioreduction (Rattus norvegicus [33]): 0%
Bioreduction (Rattus norvegicus [4]): 0%
Bioreduction (Rattus norvegicus [34]): 6%
Bioreduction (Rattus norvegicus [35]): 11.6 nmol/mg
E (Rattus norvegicus [5]): 2.3 -V
Bioreduction (Rattus norvegicus [38]): 0%
Bioreduction (Rattus norvegicus [40]): 0%
Bioreduction (Rattus norvegicus [6]): 0%
Bioreduction (Rattus norvegicus [7]): 18%
Bioreduction (Rattus norvegicus [43]): 0%

— ChEMBL document CHEMBL1133503 (J Med Chem, 2000)
